Assay results taken from ChEMBL document CHEMBL1129351, “Hypoxia-selective antitumor agents. 14. Synthesis and hypoxic cell cytotoxicity of regioisomers of the hypoxia-selective cytotoxin 5-[N,N-bis(2-chloroethyl)amino]-2,4-dinitrobenzamide” (J Med Chem, 1996).

Assays:
CHO-AA8 [1] = test: Compound was tested for the concentration required to reduce cell survival under hypoxic conditions, using the cell line AA8 in the clonogenic assay.; format: functional, Cricetulus griseus
Summary of the method: (§1)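 Clonogenic assay on early-plateau Chinese hamster cells, grown in spinner flasks (AA8 to 10⁶/mL, UV4 to 6 × 10⁵/mL) and resuspended in fresh medium. Stirred 10 mL suspensions at 10⁶/mL were exposed to drug for 1 h under continuous 5% CO₂ in N₂; cells and drug solutions were pre-equilibrated under gas for 1 h. C₁₀ = concentration (µM) giving 10% survival relative to controls.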

CHO-AA8 [2] = test: Inhibition of growth under aerobic conditions in AA8 cells; format: functional, cell-based; settings: Cricetulus griseus
Summary of the method: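 Growth-inhibition microassay: AA8 cells, 200 per well, were grown 24 h, then exposed aerobically to drug in RMEM with 5% fetal bovine serum for 18 h and washed three times. After a further 78 h they were stained with methylene blue. IC₅₀ = concentration giving 50% growth inhibition relative to controls; means ± SEM, values without SEM from a single determination.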

UV4 = test: Compound was tested for the concentration required to reduce cell survival under hypoxic conditions, using the cell line UV4 in the clonogenic assay.; format: functional, Cricetulus griseus; summary of the method: as §1
[3] = Potency in clonogenic assay, defined by hypersensitivity factor calculated for UV4 cells versus AA8 cells [IC50(AA8)/IC50(UV4)]; format: functional, Cricetulus griseus
[4] = The ratio of C10 values in air and N2 using AA8 cell line.; format: functional, CHO-AA8
Summary of the method: (§2)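 Stirred early-plateau suspensions (10⁶/mL) of AA8 or UV4 cells were exposed to drug for 1 h under continuous gassing with 5% CO₂ in air or in N₂, after 1 h pre-equilibration, and then plated for clonogenic survival. C₁₀ (10% survival) was found for each gas phase and the ratio C₁₀(air)/C₁₀(N₂) reported.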

[5] = The ratio of C10 values in air and N2 using UV4 cell line.; format: functional; summary of the method: as §2
[6] = Potency in clonogenic assay defined by Hypersensitivity factor calculated for AA8 cells versus EMT6 cells [IC50(AA8)/IC50 (EMT6)]; format: functional
Summary of the method: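 Aerobic growth-inhibition microassay run in parallel on AA8 (200/well), UV4 (300/well) and murine mammary EMT6 (75/well) cells. After 24 h growth, cells were given 18 h drug exposure in RMEM/5% FBS, washed, grown a further 78 h, and stained with methylene blue. The hypersensitivity factor is IC₅₀(AA8)/IC₅₀(named line), reported as intraexperiment means ± SEM.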

CHO-AA8 [7] = test: Inhibitory activity against AA8 cell growth in aerobic condition after 4 hr of exposure; format: functional, cell-based; settings: Cricetulus griseus, CHO-AA8, 4 h

| SMILES | C10 (CHO-AA8 [1]) | IC50 (CHO-AA8 [2]) | C10 (UV4) | Hypersensitivity factor [3] | Ratio [4] | Ratio [5] | Hypersensitivity factor [6] | IC50 (CHO-AA8 [7]) |
| --- | --- | --- | --- | --- | --- | --- | --- | --- |
| CN(C)CCNC(=O)c1c([N+](=O)[O-])ccc(N(CCCl)CCCl)c1[N+](=O)[O-] | 2200 µM | 426 µM | 2200 µM | 2.7 | 2.2 | 116 | 3 | – |
| CN(C)CCNC(=O)c1cc([N+](=O)[O-])c(N(CCCl)CCCl)cc1[N+](=O)[O-] | 120 µM | 12 µM | 12 µM | 13 | 3.2 | 7.5 | 5.8 | – |
| CN(C)CCNC(=O)c1cc([N+](=O)[O-])cc([N+](=O)[O-])c1N(CCCl)CCCl | – | 150 µM | 1100 µM | 13 | >2.35 | 68 | 2.5 | – |
| O=C(NCC(O)CO)c1cc([N+](=O)[O-])c([N+](=O)[O-])cc1N(CCCl)CCCl (stereo unspecified) | – | 73 µM | – | 1.5 | – | – | 1.9 | – |
| O=C(NCC(O)CO)c1c([N+](=O)[O-])ccc(N(CCCl)CCCl)c1[N+](=O)[O-] (stereo unspecified) | – | 652 µM | – | 2.7 | – | – | 1.7 | – |
| NC(=O)c1cc(N(CCCl)CCCl)c(NO)cc1[N+](=O)[O-] | – | – | – | – | – | – | – | 180 µM |
| CN(C)CCNC(=O)c1cc([N+](=O)[O-])c(N(CCCl)CCCl)c([N+](=O)[O-])c1 | 270 µM | 62 µM | 250 µM | 1.8 | 0.96 | 1.04 | 2.1 | – |
| NC(=O)c1cc([N+](=O)[O-])c([N+](=O)[O-])cc1N(CCCl)CCCl | – | 1.6 µM | – | 0.88 | – | – | 0.43 | – |
| O=C(NCC(O)CO)c1cc([N+](=O)[O-])c(N(CCCl)CCCl)cc1[N+](=O)[O-] (stereo unspecified) | – | 81 µM | – | 12 | – | – | 3.5 | – |
| NC(=O)c1c([N+](=O)[O-])ccc(N(CCCl)CCCl)c1[N+](=O)[O-] | – | > 244 µM | – | >2.6 | – | – | – | – |
| NC(=O)c1cc([N+](=O)[O-])cc([N+](=O)[O-])c1N(CCCl)CCCl | – | 73 µM | – | 4.3 | – | – | 0.7 | – |
| CN(C)CCNC(=O)c1cc(N(CCCl)CCCl)c([N+](=O)[O-])cc1[N+](=O)[O-] | 1300 µM | – | 400 µM | 3.1 | 3.1 | 44 | 6.7 | – |
| CN(C)CCNC(=O)c1cc([N+](=O)[O-])c([N+](=O)[O-])cc1N(CCCl)CCCl | 44 µM | 4 µM | 18 µM | 1.4 | 0.098 | 1.8 | 3 | – |
| O=C(NCC(O)CO)c1ccc(N(CCCl)CCCl)c([N+](=O)[O-])c1[N+](=O)[O-] (stereo unspecified) | – | 108 µM | – | 2.3 | – | – | 3 | – |
| O=C(NCC(O)CO)c1cc([N+](=O)[O-])cc([N+](=O)[O-])c1N(CCCl)CCCl (stereo unspecified) | – | 500 µM | – | 4.9 | – | – | 1.8 | – |
| NC(=O)c1cc(N(CCCl)CCCl)c([N+](=O)[O-])cc1[N+](=O)[O-] | – | – | 3400 µM | 6.4 | – | 42 | 1.1 | – |
| NC(=O)c1cc([N+](=O)[O-])c(N(CCCl)CCCl)c([N+](=O)[O-])c1 | – | 97 µM | – | 1.5 | – | – | 1.3 | – |
| O=C(NCC(O)CO)c1cc(N(CCCl)CCCl)c([N+](=O)[O-])cc1[N+](=O)[O-] (stereo unspecified) | – | – | 3600 µM | 3.4 | – | 8.6 | 2.3 | – |
| CN(C)CCNC(=O)c1ccc(N(CCCl)CCCl)c([N+](=O)[O-])c1[N+](=O)[O-] | 140 µM | 13 µM | 160 µM | 1 | 0.82 | 4 | 1.2 | – |
| NC(=O)c1cc([N+](=O)[O-])c(N(CCCl)CCCl)cc1[N+](=O)[O-] | – | 11 µM | – | 2.8 | – | – | 1.9 | – |
| NC(=O)c1ccc(N(CCCl)CCCl)c([N+](=O)[O-])c1[N+](=O)[O-] | – | 20 µM | – | 1 | – | – | 3.1 | – |
| O=C(NCC(O)CO)c1cc([N+](=O)[O-])c(N(CCCl)CCCl)c([N+](=O)[O-])c1 (stereo unspecified) | – | 320 µM | – | 0.9 | – | – | 2.3 | – |
